The results in this text go back to PubChem BioAssay AID602401 (Sanford-Burnham Center for Chemical Genomics, 2012).

Molecules are shown by their SMILES. The source made the active and inactive calls.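 How the source made its calls: active means IC50 below 100 µM in the TR-FRET assay, unless also active in the caspase-3 counter assay; inactive means the rest, including compounds also active in caspase-3.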

Chain of Caspase-3 (Homo sapiens) (P42574 whole entry, looked up): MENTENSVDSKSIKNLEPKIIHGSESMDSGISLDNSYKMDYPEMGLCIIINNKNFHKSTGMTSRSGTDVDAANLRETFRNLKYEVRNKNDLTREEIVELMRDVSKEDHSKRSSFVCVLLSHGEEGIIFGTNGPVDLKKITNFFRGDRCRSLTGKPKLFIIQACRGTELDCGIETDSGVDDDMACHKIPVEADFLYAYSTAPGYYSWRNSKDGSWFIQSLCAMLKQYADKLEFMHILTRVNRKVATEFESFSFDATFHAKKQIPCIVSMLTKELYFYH

The assay concerns the target Caspase-3 (Homo sapiens) (UniProt P42574). Briefly: recombinant caspase-3 enzyme inhibitors – biochemical, Caspase-Glo luminescence, set 4, counter-screen for UBC13 polyubiquitin inhibitor project, SAR follow-up (AID 602401). Conditions: recombinant caspase-3, Caspase-Glo luminescence, 60 min. In outline:
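System: Caspase-3 enzyme / Input: Caspase-3 added as 2X working solution at 0.046 nM / Medium: Hepes buffer pH 7.8 containing DTT, EDTA, Tween and BSA / Also added: Caspase-Glo substrate added as 2X working solution at 0.75X / Schedule: Enzyme-substrate reaction 60 min at room temperature before reading / Signal: Caspase-Glo luminescence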
(In general: The purpose of a counterscreen is to sort out artefacts and off-target activity.)
As usually defined, the IC50 is the point on the concentration scale where inhibition reaches its midpoint. For the compound `COc1cc(OC)c(NC(=O)C2CCN(c3ncnc4c3nc3n4CCCCC3)CC2)cc1Cl`, the IC50 was > 100 µM (inactive).
The value for `O=C(NCC1CCN(Cc2ccc(Cl)cc2)CC1)C1CCCN(c2ncnc3c2nc2n3CCCC2)C1` (stereo unspecified) was > 100 µM (inactive); that for `Cc1ccc(C)c(N2CCN(CCCNC(=O)C3CCCN(c4ncnc5c4nc4n5CCCCC4)C3)CC2)c1` (stereo unspecified) was > 100 µM (inactive).
For the compound `O=C(NCC1CCN(Cc2cccc(Cl)c2)CC1)C1CCCN(c2ncnc3c2nc2n3CCCCC2)C1` (stereo unspecified), the IC50 was > 100 µM (inactive).
The value for `O=C(C1CCN(c2ncnc3c2nc2n3CCCCC2)CC1)N1CCN(c2ncccn2)CC1` was > 100 µM (inactive); that for `O=C(NCc1ccc(Cl)c(Cl)c1)C1CCN(c2ncnc3c2nc2n3CCCCC2)CC1` was > 100 µM (inactive); that for `O=C(NCc1cccc(Cl)c1)C1CCN(c2ncnc3c2nc2n3CCCC2)CC1` was 63.4 µM.
In the case of `O=C(NCC1CCN(Cc2cccc(Cl)c2)CC1)[C@H]1CCCN(c2ncnc3c2nc2n3CCCC2)C1`, the IC50 is > 100 µM (inactive).
Under `Cc1ccc(NC(=O)C2CCN(c3ncnc4c3nc3n4CCCCC3)CC2)cc1Cl` stands > 100 µM (inactive); under `O=C(Nc1ccc(CN2CCCCC2)cc1)C1CCN(c2ncnc3c2nc2n3CCCCC2)CC1`, > 100 µM (inactive).
With `CN(CCNC(=O)C1CCN(c2ncnc3c2nc2n3CCCCC2)CC1)Cc1ccccc1`, the IC50 is > 100 µM (inactive).
The value for `O=C(NCC1CCN(Cc2cccc(Cl)c2)CC1)[C@@H]1CCCN(c2ncnc3c2nc2n3CCCC2)C1` was > 100 µM (inactive).
The value for `Cc1cc(C)cc(NC(=O)C2CCCN(c3ncnc4c3nc3n4CCCCC3)C2)c1` (stereo unspecified) was > 100 µM (inactive); that for `Cc1ccc(NC(=O)C2CCN(c3ncnc4c3nc3n4CCCCC3)CC2)c(Cl)c1` was > 100 µM (inactive); that for `COc1ccc(NC(=O)C2CCN(c3ncnc4c3nc3n4CCCCC3)CC2)cc1Cl` was > 100 µM (inactive).
The value for `O=C(NCC1CCN(Cc2cccc(Cl)c2)CC1)[C@@H]1CCCN(c2ncnc3c2nc2n3CCCCC2)C1` was > 100 µM (inactive); that for `COc1cc(Cl)c(C)cc1NC(=O)C1CCN(c2ncnc3c2nc2n3CCCCC2)CC1` was > 100 µM (inactive).
As to `O=C(C1CCN(c2ncnc3c2nc2n3CCCCC2)CC1)N1CCN(c2ccccc2)CC1`, the IC50 is > 100 µM (inactive).
In the case of `CC1CCCC(C)N1CCCNC(=O)C1CCCN(c2ncnc3c2nc2n3CCCCC2)C1` (stereo unspecified), the IC50 is > 100 µM (inactive).
As for `CCCN1CCN(C(=O)C2CCN(c3ncnc4c3nc3n4CCCCC3)CC2)CC1`, the IC50 was > 100 µM (inactive).
Regarding `O=C(C1CCN(c2ncnc3c2nc2n3CCCCC2)CC1)N1CCN(c2ccc(F)cc2)CC1`, the IC50 was > 100 µM (inactive).
`O=C(NCC1CCN(Cc2cccc(Cl)c2)CC1)[C@H]1CCCN(c2ncnc3c2nc2n3CCCCC2)C1`: the IC50 was > 100 µM (inactive).
The value for `CCC1CCCCN1CCCNC(=O)C1CCN(c2ncnc3c2nc2n3CCCCC2)CC1` (stereo unspecified) was > 100 µM (inactive); that for `O=C(C1CCN(c2ncnc3c2nc2n3CCCCC2)CC1)N1CCN(Cc2ccccc2)CC1` was > 100 µM (inactive); that for `CC1CC(C)CN(C(=O)C2CCN(c3ncnc4c3nc3n4CCCCC3)CC2)C1` (stereo unspecified) was > 100 µM (inactive).
The value for `O=C(NCC1CCN(Cc2ccccc2Cl)CC1)C1CCCN(c2ncnc3c2nc2n3CCCC2)C1` (stereo unspecified) was > 100 µM (inactive); that for `O=C(NCC1CCN(Cc2ccc(Cl)c(Cl)c2)CC1)C1CCCN(c2ncnc3c2nc2n3CCCCC2)C1` (stereo unspecified) was > 100 µM (inactive).
For the compound `O=C(NCc1ccc(Cl)c(Cl)c1)C1CCCN(c2ncnc3c2nc2n3CCCC2)C1` (stereo unspecified), the IC50 was > 100 µM (inactive).
Under `Cc1ccc(NC(=O)C2CCN(c3ncnc4c3nc3n4CCCCC3)CC2)cc1C` stands > 100 µM (inactive); under `Cc1ccccc1CN1CCC(CNC(=O)C2CCCN(c3ncnc4c3nc3n4CCCCC3)C2)CC1` (stereo unspecified), > 100 µM (inactive).
The value for `O=C(C1CCN(c2ncnc3c2nc2n3CCCCC2)CC1)N1CCOCC1` was > 100 µM (inactive); that for `O=C(NCC1CCN(Cc2cccc(Cl)c2)CC1)C1CCCN(c2ncnc3c2nc2n3CCCC2)C1` (stereo unspecified) was > 100 µM (inactive); that for `O=C(c1ccco1)N1CCN(C(=O)C2CCN(c3ncnc4c3nc3n4CCCCC3)CC2)CC1` was > 100 µM (inactive).
The value for `Cc1ccc(NC(=O)C2CCCN(c3ncnc4c3nc3n4CCCC3)C2)cc1C` (stereo unspecified) was > 100 µM (inactive).
For `Cc1ccc(NC(=O)C2CCCN(c3ncnc4c3nc3n4CCCCC3)C2)cc1F` (stereo unspecified), the IC50 is > 100 µM (inactive).
The value for `COc1ccc(Cl)cc1NC(=O)C1CCN(c2ncnc3c2nc2n3CCCCC2)CC1` was > 100 µM (inactive).
Under `Cc1ccc(NC(=O)C2CCN(c3ncnc4c3nc3n4CCCC3)CC2)cc1Br` stands > 100 µM (inactive).
The value for `O=C(NCC1CCN(Cc2ccc(F)cc2)CC1)C1CCCN(c2ncnc3c2nc2n3CCCCC2)C1` (stereo unspecified) was > 100 µM (inactive); that for `Cc1cc(C)cc(NC(=O)C2CCN(c3ncnc4c3nc3n4CCCCC3)CC2)c1` was > 100 µM (inactive); that for `O=C(NCC1CCN(Cc2ccccc2Cl)CC1)C1CCCN(c2ncnc3c2nc2n3CCCCC2)C1` (stereo unspecified) was > 100 µM (inactive).
Regarding `Cc1cccc(N2CCN(CCCNC(=O)C3CCCN(c4ncnc5c4nc4n5CCCCC4)C3)CC2C)c1` (stereo unspecified), the IC50 was > 100 µM (inactive).
Under `O=C(NCc1cccc(Cl)c1)C1CCCN(c2ncnc3c2nc2n3CCCCC2)C1` (stereo unspecified) stands > 100 µM (inactive); under `CC1CCCCN1C(=O)C1CCN(c2ncnc3c2nc2n3CCCCC2)CC1` (stereo unspecified), > 100 µM (inactive); under `Cc1ccc(NC(=O)C2CCN(c3ncnc4c3nc3n4CCCC3)CC2)cc1F`, > 100 µM (inactive).
The value for `Cc1cc(C)cc(NC(=O)C2CCCN(c3ncnc4c3nc3n4CCCC3)C2)c1` (stereo unspecified) was > 100 µM (inactive).
The value for `Cc1cccc(NC(=O)C2CCN(c3ncnc4c3nc3n4CCCCC3)CC2)c1` was > 100 µM (inactive); that for `O=C(Nc1cc(F)ccc1F)C1CCN(c2ncnc3c2nc2n3CCCCC2)CC1` was > 100 µM (inactive).
On to `Cc1ccc(NC(=O)C2CCCN(c3ncnc4c3nc3n4CCCC3)C2)cc1F` (stereo unspecified), for which the IC50 was > 100 µM (inactive).
Under `O=C(NCc1ccc(Cl)c(Cl)c1)C1CCCN(c2ncnc3c2nc2n3CCCCC2)C1` (stereo unspecified) stands > 100 µM (inactive); under `O=C(Nc1cccc(Cl)c1)C1CCN(c2ncnc3c2nc2n3CCCCC2)CC1`, > 100 µM (inactive); under `Cc1cc(C)cc(NC(=O)C2CCN(c3ncnc4c3nc3n4CCCC3)CC2)c1`, > 100 µM (inactive).
As to `O=C(NCCCN1CCN(c2ccccc2)CC1)C1CCCN(c2ncnc3c2nc2n3CCCCC2)C1` (stereo unspecified), the IC50 is > 100 µM (inactive).
Take `Cc1ccc(NC(=O)C2CCN(c3ncnc4c3nc3n4CCCCC3)CC2)cc1Br`: the IC50 is > 100 µM (inactive).
Under `O=C(NCCCN1CCN(c2ccc(F)cc2)CC1)C1CCCN(c2ncnc3c2nc2n3CCCCC2)C1` (stereo unspecified) stands > 100 µM (inactive); under `Cc1ccc(NC(=O)C2CCCN(c3ncnc4c3nc3n4CCCC3)C2)cc1Br` (stereo unspecified), > 100 µM (inactive).
As for `Cc1cc(Cl)ccc1NC(=O)C1CCN(c2ncnc3c2nc2n3CCCCC2)CC1`, the IC50 is > 100 µM (inactive).
Under `O=C(NCc1cccc(Cl)c1)C1CCCN(c2ncnc3c2nc2n3CCCC2)C1` (stereo unspecified) stands > 100 µM (inactive); under `O=C(NCC1CCN(Cc2ccc(Cl)c(Cl)c2)CC1)C1CCCN(c2ncnc3c2nc2n3CCCC2)C1` (stereo unspecified), > 100 µM (inactive).
Under `O=C(NCC1CCN(Cc2ccc(Cl)cc2)CC1)C1CCCN(c2ncnc3c2nc2n3CCCCC2)C1` (stereo unspecified) stands > 100 µM (inactive); under `O=C(C1CCN(c2ncnc3c2nc2n3CCCCC2)CC1)N1CCC(Cc2ccccc2)CC1`, > 100 µM (inactive).
Under `O=C(Nc1ccc(F)c(Cl)c1)C1CCN(c2ncnc3c2nc2n3CCCCC2)CC1` stands > 100 µM (inactive).
On to `O=C(NCCCN1CCCCC1)C1CCN(c2ncnc3c2nc2n3CCCCC2)CC1`, for which the IC50 was > 100 µM (inactive).
As for `O=C(NCC1CCN(Cc2ccccc2F)CC1)C1CCCN(c2ncnc3c2nc2n3CCCCC2)C1` (stereo unspecified), the IC50 was > 100 µM (inactive).
Under `COc1ccccc1N1CCN(CCCNC(=O)C2CCCN(c3ncnc4c3nc3n4CCCCC3)C2)CC1` (stereo unspecified) stands > 100 µM (inactive); under `Cc1c(Cl)cccc1NC(=O)C1CCN(c2ncnc3c2nc2n3CCCCC2)CC1`, > 100 µM (inactive).
Consider `Cc1ccc(NC(=O)C2CCN(c3ncnc4c3nc3n4CCCC3)CC2)cc1C`, for which the IC50 is > 100 µM (inactive).
The value for `Cc1ccc(NC(=O)C2CCCN(c3ncnc4c3nc3n4CCCCC3)C2)cc1Br` (stereo unspecified) was > 100 µM (inactive); that for `Cc1cccc(NC(=O)C2CCN(c3ncnc4c3nc3n4CCCCC3)CC2)c1C` was > 100 µM (inactive).
The value for `Cc1cccc(NC(=O)C2CCCN(c3ncnc4c3nc3n4CCCCC3)C2)c1` (stereo unspecified) was > 100 µM (inactive); that for `Cc1cccc(NC(=O)C2CCCN(c3ncnc4c3nc3n4CCCC3)C2)c1` (stereo unspecified) was > 100 µM (inactive).
`Cc1cccc(NC(=O)C2CCN(c3ncnc4c3nc3n4CCCC3)CC2)c1`: the IC50 was 69 µM.
The value for `Cc1ccc(NC(=O)C2CCN(c3ncnc4c3nc3n4CCCCC3)CC2)cc1F` was > 100 µM (inactive).
Under `O=C(NCc1ccc(Cl)c(Cl)c1)C1CCN(c2ncnc3c2nc2n3CCCC2)CC1` stands > 100 µM (inactive); under `O=C(C1CCN(c2ncnc3c2nc2n3CCCCC2)CC1)N1CCN(c2ccccn2)CC1`, > 100 µM (inactive).
Under `Cc1ccc(C)c(CN2CCC(CNC(=O)C3CCCN(c4ncnc5c4nc4n5CCCCC4)C3)CC2)c1` (stereo unspecified) stands > 100 µM (inactive); under `O=C(NCc1cccc(Cl)c1)C1CCN(c2ncnc3c2nc2n3CCCCC2)CC1`, > 100 µM (inactive).
